Measurements published in ChEMBL document CHEMBL1142407, “Angucyclinones from an Indonesian Streptomyces sp” (J Nat Prod, 2008).
Activity calls are given as the source filed them. The rule behind the calls is not given here.

Assays:
Type in all cases: functional, organism-based
[1] = test system: Bacillus subtilis; assay: Antibacterial activity against Bacillus subtilis at 20 to 120 ug/disk
Summary of the method: (§1)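 Agar diffusion test with compound loaded at 20 to 120 µg/disk. Read-out is a zone of growth inhibition of the test organism on agar. The same format covers bacteria (S. aureus, B. subtilis, E. coli, P. aeruginosa), the fungus Mucor miehei and the yeast Candida albicans.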

[2] = test system: Escherichia coli; assay: Antibacterial activity against Escherichia coli at 20 to 120 ug/disk; summary of the method: as §1
[3] = test system: Pseudomonas aeruginosa; assay: Antibacterial activity against Pseudomonas aeruginosa at 20 to 120 ug/disk; summary of the method: as §1
[4] = test system: Trichomonas vaginalis; assay: Antiprotozoal activity against Trichomonas vaginalis
[5] = test system: Rhizomucor miehei; assay: Antifungal activity against Mucor miehei at 20 to 120 ug/disk; summary of the method: as §1
[6] = test system: Candida albicans; assay: Antifungal activity against Candida albicans at 20 to 120 ug/disk; summary of the method: as §1
[7] = test system: Staphylococcus aureus; assay: Antibacterial activity against Staphylococcus aureus at 20 to 120 ug/disk; summary of the method: as §1

## C[C@@H]1CC(=O)C2=C(C3OC3[C@]3(O)[C@H]2C(=O)c2cccc(O)c2[C@@H]3O)[C@H]1O (stereo not given in full)
[1]
  Activity: inactive
[2]
  Activity: inactive
[3]
  Activity: inactive
[4]
  Activity: inactive
[5]
  Activity: inactive
[6]
  Activity: inactive
[7]
  Activity: inactive

## C[C@@H]1CC(=O)C2=C(CC[C@]3(O)[C@H]2C(=O)c2cccc(O)c2[C@@H]3O)C1
[1]
  Activity: inactive
[2]
  Activity: inactive
[3]
  Activity: inactive
[4]
  Activity: inactive
[5]
  Activity: inactive
[6]
  Activity: inactive
[7]
  Activity: inactive

## C[C@H]1CC(=O)c2c(ccc3c2C(=O)c2cccc(O)c2C3=O)[C@@H]1O
[1]
  Activity: Active
[3]
  Activity: Active

## C[C@@H]1CC(=O)C2=C(C[C@@H](O)[C@]3(O)[C@H]2C(=O)c2cccc(O)c2[C@@H]3O)[C@H]1O
[1]
  Activity: inactive
[2]
  Activity: inactive
[3]
  Activity: inactive
[4]
  Activity: inactive
[5]
  Activity: inactive
[6]
  Activity: inactive
[7]
  Activity: inactive

## C[C@@H]1CC(=O)C2=C(C1)C1OC1[C@]1(O)[C@H]2C(=O)c2cccc(O)c2[C@@H]1O (stereo not given in full)
[1]
  Activity: inactive
[2]
  Activity: inactive
[3]
  Activity: inactive
[4]
  Activity: inactive
[5]
  Activity: inactive
[6]
  Activity: inactive
[7]
  Activity: inactive

## C[C@@H]1CC(=O)c2c(ccc3c2C(=O)c2cccc(O)c2C3=O)C1
[1]
  Activity: Active
[3]
  Activity: Active

## C[C@@H]1CC(=O)C2=C(C1)C[C@@H](O)[C@]1(O)[C@H]2C(=O)c2cccc(O)c2[C@@H]1O
[1]
  Activity: inactive
[2]
  Activity: inactive
[3]
  Activity: inactive
[4]
  Activity: inactive
[5]
  Activity: inactive
[6]
  Activity: inactive
[7]
  Activity: inactive

## CC1CC(=O)C2(O)C(O)(CCC34OC32C(=O)c2cccc(O)c2C4O)C1 (stereo not given)
[1]
  Activity: inactive
[2]
  Activity: inactive
[3]
  Activity: inactive
[5]
  Activity: inactive
[6]
  Activity: inactive
[7]
  Activity: inactive
